# Activity calls are given as the source filed them. The calls are words filed in the database; no cut-off is given here.
# What was measured:
# [1] = target: Amyloid-beta precursor protein (Homo sapiens) (UniProt P05067); assay: Inhibition of amyloid beta (1 to 42) (unknown origin) self-induced aggregation at 20 uM after 46 to 48 hrs by thioflavin-T based fluorometric assay
# Procedure, shortened: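 HFIP-pretreated Aβ(1–42) redissolved at 25 μM in 50 mM phosphate buffer, pH 7.4. Compound at 20 μM final, with 10% final solvent, run in independent triplicates with a solvent control. Incubated in the dark at room temperature for 46–48 h without agitation. 5 μM ThT in glycine-NaOH pH 8.0 added, ex/em 446/490 nm. Inhibition = 100 − (IFi/IFo × 100).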
# [2] = test system: Radical scavenging activity; assay: Antioxidant activity assessed as DPPH free radical scavenging activity after 30 mins by spectrophotometric analysis; type: functional
# Procedure, shortened: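 Methanolic DPPH at 400 μM combined with serially diluted sample (1:9 by volume), 30 min at 37 °C in the dark, absorbance at 517 nm. Scavenging % = [1 − (A − C)/B] × 100, with a sample-only blank and MeOH as negative control. IC50 values are mean ± SD of three determinations.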
# [3] = target: Amyloid-beta precursor protein (Homo sapiens) (UniProt P05067); assay: Inhibition of Cu2+-induced amyloid beta (1 to 42) (unknown origin) aggregation at 50 uM after 24 hrs by thioflavin-T based fluorometric assay
# Procedure, shortened: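 Aβ(1–42) at 25 μM final in HEPES pH 6.6 with NaCl, with or without 25 μM Cu2+, plus 50 μM compound, incubated at 37 °C for 24 h. Sample diluted into 50 mM glycine-NaOH pH 8.0 containing 5 μM ThT, read at ex/em 446/490 nm. Mean ± SD of three independent experiments.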
# [4] = Cytotoxicity against human SH-SY5Y cells assessed as reduction of cell viability at 1 to 50 uM after 24 hrs by MTT assay; type: cell-based
# Procedure, shortened: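 SH-SY5Y cells grown in EMEM/Ham's F-12 (1:1) with 10% FBS, penicillin and streptomycin, 37 °C, 5% CO2. Seeded at 1×10^4 cells/well, switched to serum-free medium, exposed to compound for 24 h. MTT 4 h at 37 °C, formazan dissolved in DMSO, A570 with 630 nm reference. Mean ± SD of three independent experiments.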
# SH-SY5Y [5] = assay: Neuroprotective activity in human SH-SY5Y cells assessed as inhibition H2O2-induced reduction of cell viability at 1.25 to 10 uM after 24 hrs by phase-contrast micrograph analysis; type: functional, cell-based; settings: in the assay text read “MTT assay” for “phase-contrast micrograph analysis”
# Procedure, shortened: (§1)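 SH-SY5Y cells seeded at 1×10^4 cells/well. After 24 h, medium replaced with compound (1.25, 2.5, 5, 10 μM) for 24 h at 37 °C. Cells then exposed to 100 μM H2O2 for 24 h and assessed by MTT, with phase-contrast images (200×). Viability given relative to cells without H2O2, three independent experiments.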
# [6] = Metal chelating activity of the compound assessed as Fe2+-compound complex formation at 25 uM by UV-vis spectrometry; type: physicochemical
# [7] = Metal chelating activity of the compound assessed as Cu2+-compound complex formation at 25 uM by UV-vis spectrometry; type: physicochemical
# Procedure, shortened: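 Difference UV–vis spectra obtained by subtracting metal-alone and compound-alone spectra from the spectra of the mixture. Stoichiometry assessed with ligand fixed at 25 μmol/L and Cu2+ titrated from 2 to 50 μmol/L.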
# [8] = target: Amyloid-beta precursor protein (Homo sapiens) (UniProt P05067); assay: Inhibition of Cu2+-induced amyloid beta (1 to 42) (unknown origin) aggregation assessed as reduction of H2O2 production at 800 nM after 30 mins by HRP/Amplex red assay
# Procedure, shortened: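 Mixture of CuCl2 400 nM, Aβ, compound 800 nM (1% DMSO) and sodium ascorbate 10 μM in phosphate buffer, 30 min at room temperature. Amplex Red/HRP working solution then added and incubated a further 30 min at room temperature. Fluorescence read at ex/em 530/590 nm, at least three measurements.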
# [9] = Ratio of resveratrol IC50 to compound IC50 for DPPH free radical scavenging activity
# SH-SY5Y [10] = assay: Neuroprotective activity in human SH-SY5Y cells assessed as inhibition H2O2-induced reduction of cell viability at 10 uM after 24 hrs by phase-contrast micrograph analysis; type: functional, cell-based; procedure, shortened: as §1
# Amyloid-beta precursor protein (Homo sapiens), sequence (P05067 whole entry): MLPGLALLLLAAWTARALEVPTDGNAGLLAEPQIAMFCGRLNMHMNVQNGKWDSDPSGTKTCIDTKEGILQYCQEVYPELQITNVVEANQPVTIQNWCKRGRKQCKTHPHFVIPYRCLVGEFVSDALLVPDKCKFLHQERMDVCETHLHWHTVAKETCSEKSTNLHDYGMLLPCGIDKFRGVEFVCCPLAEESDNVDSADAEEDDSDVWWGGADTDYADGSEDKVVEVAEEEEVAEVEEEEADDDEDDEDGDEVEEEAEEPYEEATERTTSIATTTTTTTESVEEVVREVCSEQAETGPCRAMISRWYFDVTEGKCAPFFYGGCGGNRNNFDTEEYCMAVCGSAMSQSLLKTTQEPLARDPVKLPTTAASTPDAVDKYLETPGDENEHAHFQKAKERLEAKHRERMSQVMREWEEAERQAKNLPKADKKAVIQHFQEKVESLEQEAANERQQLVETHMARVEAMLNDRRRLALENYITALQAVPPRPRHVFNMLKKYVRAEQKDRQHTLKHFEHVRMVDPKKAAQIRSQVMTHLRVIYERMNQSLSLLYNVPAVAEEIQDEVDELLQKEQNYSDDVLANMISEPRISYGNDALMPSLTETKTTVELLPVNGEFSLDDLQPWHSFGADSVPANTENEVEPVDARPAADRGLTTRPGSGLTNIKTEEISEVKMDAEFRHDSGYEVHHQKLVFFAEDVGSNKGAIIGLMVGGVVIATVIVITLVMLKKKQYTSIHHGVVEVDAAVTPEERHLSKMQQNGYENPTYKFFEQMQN
Compound,inhibition [1],IC50 [2],other results
Oc1ccccc1/N=C/c1ccccc1F,69.4%,43.9 µM,
Oc1ccccc1/N=C/c1cccc(F)c1,67.6%,36.8 µM,inhibition [3]: 70.2%; Activity [4]: Non-toxic; Activity (SH-SY5Y [5]): Active
Oc1ccc(/C=N/c2ccccc2O)cc1O,64.6%,14.1 µM,inhibition [3]: 68.1%; Activity [6]: Active; Activity [7]: Active; inhibition [8]: 80%; Activity [4]: Non-toxic; Activity (SH-SY5Y [5]): Active; Ratio IC50 [9]: 7.7
Oc1ccc(/C=C/c2cc(O)cc(O)c2)cc1 [RESVERATROL],64.2%,109 µM,Activity (SH-SY5Y [10]): Active
Oc1ccc(Cl)cc1/C=N/c1ccccc1,33.8%,> 2000 µM,
Oc1ccccc1/C=N/c1ccccc1F,27.8%,> 2000 µM,
Oc1ccccc1/N=C/c1ccccc1,51.7%,39.9 µM,
COc1ccc(/C=N/c2ccccc2O)cc1OC,39.4%,28.5 µM,
CN(C)c1ccc(/C=N/c2ccccc2O)cc1,55.8%,45.1 µM,
Oc1ccccc1/C=N/c1ccc(F)cc1,24.9%,> 2000 µM,
Oc1ccccc1/C=N/c1ccccc1 [2-((PHENYLIMINO)METHYL)PHENOL],44.9%,> 2000 µM,
Oc1cccc(/C=N/c2ccccc2O)c1,64.3%,66.6 µM,
COc1ccc(/C=N/c2ccccc2O)cc1,35.7%,32.7 µM,
Oc1ccccc1/C=N/c1ccccc1O,67.2%,51.8 µM,
Oc1ccccc1/C=N/c1cccc(F)c1,31.3%,> 2000 µM,
O=C(O)CN(CCN(CC(=O)O)CC(=O)O)CC(=O)O,,,inhibition [8]: > 90%
Oc1ccc(/C=N/c2ccccc2O)c(O)c1,63.1%,37.8 µM,
Oc1c(I)cc(Cl)c2cccnc12,,,inhibition [3]: 66.7%; inhibition [8]: 75%
Oc1ccc(/C=N/c2ccccc2O)cc1,70.9%,26.5 µM,inhibition [3]: 83.7%; Activity [4]: Non-toxic; Activity (SH-SY5Y [5]): Active
Oc1ccc(/N=C/c2ccccc2O)cc1,71.2%,399 µM,
COc1ccc(O)c(/C=N/c2ccccc2)c1,29%,794 µM,
Oc1cccc(/N=C/c2ccccc2O)c1,66.1%,> 2000 µM,
Oc1ccccc1/N=C/c1ccc(F)cc1,67.8%,41.3 µM,

# Reference: ChEMBL document CHEMBL3098033, “Design, synthesis and biological evaluation of imine resveratrol derivatives as multi-targeted agents against Alzheimer's disease” (Eur J Med Chem, 2014)
